Shown are actives, neighbours in structure and some others; about 1.8% of the full set was active somewhere.
M5 PAM: CHRM5 positive allosteric modulation; P08912; CHO-K1 hM5, Fluo-8 calcium, ACh EC20 PAM; 0% = ACh EC20, 100% = ACh EC100; activation, % at 3 µM; 0.3% of 360,000 active;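 active = activation above the run cutoff, the mean activation of all test compounds plus 3 SD, cut at about 18% in these data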
Target sequence (P08912 whole entry, looked up): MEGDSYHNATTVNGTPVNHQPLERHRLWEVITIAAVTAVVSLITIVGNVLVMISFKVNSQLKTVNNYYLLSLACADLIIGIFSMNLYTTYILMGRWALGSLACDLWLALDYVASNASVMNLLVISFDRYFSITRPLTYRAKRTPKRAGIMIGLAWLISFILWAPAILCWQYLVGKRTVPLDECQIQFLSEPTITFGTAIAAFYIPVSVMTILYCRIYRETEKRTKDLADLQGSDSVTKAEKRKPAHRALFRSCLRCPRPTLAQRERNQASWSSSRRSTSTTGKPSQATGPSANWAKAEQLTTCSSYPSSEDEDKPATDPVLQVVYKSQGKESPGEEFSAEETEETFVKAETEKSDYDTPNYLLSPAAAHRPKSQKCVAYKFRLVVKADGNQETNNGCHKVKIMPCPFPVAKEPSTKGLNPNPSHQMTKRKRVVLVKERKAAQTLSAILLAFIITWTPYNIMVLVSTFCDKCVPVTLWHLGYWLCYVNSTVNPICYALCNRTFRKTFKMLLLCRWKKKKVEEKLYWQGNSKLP
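Test system: CHO-K1 hM5 cells / Doses: single-point, 3 µM nominal / Times: Post-acetylcholine fluorescence recording 140 s / Technique: Fluo-8 calcium fluorescence / Measure: Max/basal fluorescence ratio as % of EC20–EC100 ACh window / Benchmarks: low control EC20 acetylcholine (0%), high control EC100 acetylcholine (100%) / Replicates: one well per compound, no replicates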
CHRM4 antagonist: CHRM4 antagonism in calcium assay. P08173. CHO-hM4 cells, ACh EC80, Fluo-8 calcium fluorescence. inhibition, % at 3 µM. 0.73% of 360,000 active;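 active = inhibition above its plate's cutoff, the mean inhibition of sample wells plus 3 SD, cut at about 27% in these data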
M5 antag: antagonists of human muscarinic M5 receptor (CHRM5) | 0.59% of 360,000 active | CHO-hM5 cells, Fluo-8 calcium fluorescence, ACh EC80 | inhibition, % at 3 µM | P08912;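 active = inhibition above a per-plate cutoff, the mean of that plate's test compounds plus 3 SD, cut at about 27% in these data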
M4 ag: agonists of human muscarinic M4 receptor (CHRM4); P08173; CHO-K1 hM4/Gqi5, Fluo-8 calcium fluorescence; vehicle 0%, full acetylcholine response 100%; activation, % at 3 µM; 0.14% of 360,000 active;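 active = activation above the run mean over all test wells plus 3 SD, cut at about 32% in these data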;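 also: peak over basal fluorescence ratio per well then scaled between controls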
CHRM4 PAM: positive allosteric modulators of human muscarinic M4 receptor | CHO-K1 hM4/Gqi5, Fluo-8 calcium fluorescence, ACh EC20; 0% = ACh EC20, 100% = maximal ACh | AID 624126 | activation, % at 3 µM | P08173 | 0.4% of 360,000 active;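 active = activation above its plate's cutoff, the mean activation of sample wells plus 3 SD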
M5 ag: agonists of human muscarinic M5 receptor (CHRM5); CHO-K1 hM5 cells, Fluo-8 calcium fluorescence; 0% DMSO wells, 100% maximal acetylcholine response; 0.19% of 360,000 active; P08912; activation, % at 3 µM;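 active = activation above the run's mean over test compounds plus 3 SD, cut at about 23% in these data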;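 also: signal is peak over basal fluorescence ratio across the kinetic read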
A number is an active result.

What do the screens show for `CC(=O)c1ccc(S(=O)(=O)Nc2ccc(C(=O)NCC(c3cccs3)N3CCOCC3)cc2)cc1` (stereo not drawn)?
M5 PAM: inactive; CHRM4 antagonist: inactive; M5 antag: inactive; M4 ag: inactive; CHRM4 PAM: inactive; M5 ag: inactive

How did CC(=O)c1sc(Nc2ccccc2)nc1C do in these assays?
M5 PAM: inactive; CHRM4 antagonist: inactive; M5 antag: inactive; M4 ag: inactive; CHRM4 PAM: inactive; M5 ag: inactive

What do the screens show for `NC(=O)CC[C@H](NC(=O)c1ccc(F)cc1)C(=O)OCC(=O)Nc1ccc(N2CCOCC2)cc1`?
M5 PAM: inactive; CHRM4 antagonist: inactive; M5 antag: inactive; M4 ag: inactive; CHRM4 PAM: 24; M5 ag: inactive

How did Oc1ccc(-c2[nH]ncc2-c2cnn(-c3ccccc3)c2)c(O)c1 do in these assays?
M5 PAM: inactive; CHRM4 antagonist: inactive; M5 antag: inactive; M4 ag: inactive; CHRM4 PAM: inactive; M5 ag: inactive

What do the screens show for `CC(=O)Nc1ccc(Sc2ncccc2C(=O)Nc2ccc(F)cc2)cn1`?
M5 PAM: inactive; CHRM4 antagonist: inactive; M5 antag: inactive; M4 ag: 93.6; CHRM4 PAM: inactive; M5 ag: 50.3

How did CCN(CC)c1ncnc2c1ncn2[C@H]1CN(Cc2ccc(-c3ccccc3)cc2)C[C@@H](CO)O1 do in these assays?
M5 PAM: inactive; CHRM4 antagonist: inactive; M5 antag: inactive; M4 ag: inactive; CHRM4 PAM: inactive; M5 ag: inactive

What do the screens show for `Cc1cccc(NC(=O)CN2C(=O)NC3(CCCCCCC3)C2=O)c1C`?
M5 PAM: inactive; CHRM4 antagonist: inactive; M5 antag: inactive; M4 ag: inactive; CHRM4 PAM: inactive; M5 ag: inactive

What do the screens show for `CC(C)(C(=O)N1CCC1(C)C(=O)NS(=O)(=O)c1cccc(Cl)c1)c1ccccc1` (stereo not drawn)?
M5 PAM: inactive; CHRM4 antagonist: inactive; M5 antag: inactive; M4 ag: inactive; CHRM4 PAM: inactive; M5 ag: inactive

How did c1ccc(CN2OCC3Cn4c(nc5ccccc54)C32)cc1 (stereo not drawn) do in these assays?
M5 PAM: inactive; CHRM4 antagonist: inactive; M5 antag: inactive; M4 ag: inactive; CHRM4 PAM: inactive; M5 ag: inactive

Results for CCCCCCCCC[n+]1cccc2c3ccccc3ccc21 ?
M5 PAM: inactive; CHRM4 antagonist: 70; M5 antag: 41; M4 ag: inactive; CHRM4 PAM: inactive; M5 ag: inactive

What do the screens show for `CCN(CC)CCN1C(=O)/C(=C\c2ccc(Cl)c([N+](=O)[O-])c2)SC1=Nc1ccc(OC)cc1`?
M5 PAM: inactive; CHRM4 antagonist: inactive; M5 antag: 29.8; M4 ag: inactive; CHRM4 PAM: inactive; M5 ag: inactive

What do the screens show for `O=C(Cc1ccccc1)Nc1cccnc1`?
M5 PAM: inactive; CHRM4 antagonist: inactive; M5 antag: inactive; M4 ag: inactive; CHRM4 PAM: inactive; M5 ag: inactive

Results for O=[N+]([O-])c1ccccc1CNc1ccc(F)c(Cl)c1 ?
M5 PAM: inactive; CHRM4 antagonist: inactive; M5 antag: inactive; M4 ag: inactive; CHRM4 PAM: inactive; M5 ag: inactive

Results for C=CCN(CC=C)c1ncnc2[nH]ncc12 ?
M5 PAM: inactive; CHRM4 antagonist: inactive; M5 antag: inactive; M4 ag: inactive; CHRM4 PAM: inactive; M5 ag: inactive

What do the screens show for `FC(F)c1nnc2ccc(Cl)nn12`?
M5 PAM: inactive; CHRM4 antagonist: inactive; M5 antag: inactive; M4 ag: inactive; CHRM4 PAM: inactive; M5 ag: inactive

How did COCCN1Cc2cccc(C(=O)Nc3c(C)cc(C)cc3C)c2C1=O do in these assays?
M5 PAM: 37; CHRM4 antagonist: inactive; M5 antag: inactive; M4 ag: inactive; CHRM4 PAM: inactive; M5 ag: inactive

Results for CC1(C)C(=O)OC(c2ccccc2)C2(CCCC2)C1=O (stereo not drawn) ?
M5 PAM: inactive; CHRM4 antagonist: inactive; M5 antag: inactive; M4 ag: inactive; CHRM4 PAM: inactive; M5 ag: inactive

Results for Cn1cc(CN2CCC(C(=O)NC(c3ccc(-c4ccccc4)cc3)c3cnccn3)CC2)c2ccccc21 (stereo not drawn) ?
M5 PAM: inactive; CHRM4 antagonist: 28; M5 antag: inactive; M4 ag: inactive; CHRM4 PAM: inactive; M5 ag: inactive

What do the screens show for `CCCCOc1ccc(C(=O)NCC(=O)NCCCn2nc(C)cc2C)cc1`?
M5 PAM: inactive; CHRM4 antagonist: inactive; M5 antag: inactive; M4 ag: inactive; CHRM4 PAM: inactive; M5 ag: inactive

How did COc1ccc(N=C2CCS(=O)(=O)c3sccc32)cc1 do in these assays?
M5 PAM: inactive; CHRM4 antagonist: inactive; M5 antag: inactive; M4 ag: inactive; CHRM4 PAM: inactive; M5 ag: inactive

Results for CN(CC1CCCN(CCc2ccccc2F)C1)C(=O)c1cc2ccccc2o1 (stereo not drawn) ?
M5 PAM: inactive; CHRM4 antagonist: 37; M5 antag: inactive; M4 ag: inactive; CHRM4 PAM: inactive; M5 ag: inactive

How did Cc1ccc(CC2C(=O)N(CC(=O)O)C(=O)C2C)cc1 (stereo not drawn) do in these assays?
M5 PAM: inactive; CHRM4 antagonist: 29; M5 antag: inactive; M4 ag: inactive; CHRM4 PAM: inactive; M5 ag: inactive

What do the screens show for `COc1cc(/C=C(/NC(=O)c2ccccc2)C(=O)N2CCOCC2)c([N+](=O)[O-])cc1OC`?
M5 PAM: inactive; CHRM4 antagonist: inactive; M5 antag: 28.6; M4 ag: inactive; CHRM4 PAM: inactive; M5 ag: inactive

Results for CSC(=Nc1ccccc1)N=C(SCc1ccccc1)N(C)C ?
M5 PAM: inactive; CHRM4 antagonist: 46.5; M5 antag: inactive; M4 ag: inactive; CHRM4 PAM: inactive; M5 ag: inactive

What do the screens show for `COc1ccc(Cl)cc1N1CC(c2nc3ccccc3[nH]2)CC1=O` (stereo not drawn)?
M5 PAM: inactive; CHRM4 antagonist: inactive; M5 antag: inactive; M4 ag: inactive; CHRM4 PAM: inactive; M5 ag: inactive

What do the screens show for `CCc1ccc(NC(=O)CS(=O)CC(=O)NCC2OCCc3ccccc32)cc1` (stereo not drawn)?
M5 PAM: inactive; CHRM4 antagonist: inactive; M5 antag: inactive; M4 ag: inactive; CHRM4 PAM: inactive; M5 ag: inactive

Results for CN(Cc1ccccc1F)C(=O)c1ccc(NC(=O)CC2SC(N3CCCCC3)=NC2=O)cc1 (stereo not drawn) ?
M5 PAM: inactive; CHRM4 antagonist: inactive; M5 antag: inactive; M4 ag: inactive; CHRM4 PAM: inactive; M5 ag: inactive
